Autophagy mod: autophagy modulators in MEF cells, primary screen, imaging, high-content, MEF GFP-LC3 | calls only at 10 µM (by protocol) | 190,000 compounds, 0.98% hits | MEF GFP-LC3 puncta imaging; test concentration mostly 10 µM;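 active means percentage of spot-positive cells more than 3 SD above its plate mean, without a fluorescence outlier flag or 80% toxicity; inconclusive means no clear call, values can overlap the other calls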;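 further: spot-positive cell cutoff set from DMSO-treated cells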
KCC2 mod: KCC2 cotransporter modulators, thallium flux, primary screen, cell-based, HEK293 KCC2, FluoZin-2 fluorescence, MLSMR | B-score of Tl+ flux slope (higher = more flux/activation; lower = inhibition) at 10 µM | 190,000 compounds, 2.2% hits | KCC2 cells, thallium flux FluoZin-2 fluorescence | Solute carrier family 12 member 5 (Homo sapiens), Q9H2X9 | AID 1456, 2008;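 active means thallium flux slope and its plate-corrected score both differing from the plate sample mean at a set confidence after two filtering rounds, in either direction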;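 further: slope of fluorescence scaled to starting intensity during 10 to 20 s after thallium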
WT yeast gro inh: growth inhibition of WT strain, primary screen, mitochondrial fusion inhibitor project, WT and mutant strains, chemical genetic; inhibition, % at 10 µM; 190,000 compounds, 2.1% hits; mitochondrial fusion phenotypic screen; in the data active means inhibition above about 58%; tested in S. cerevisiae
SKKanGAS inh: S. pyogenes SKKanGAS growth inhibitors in kanamycin, primary screen, streptokinase expression inhibitor project, SKKanGAS strain, BacTiter-Glo luminescence; inhibition, % at 7.5 µM; 6 h; 300,000 compounds, 1.3% hits;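 active means mean replicate score, as percent of positive control median, at least 50; inconclusive means mean below 50 but one replicate at or above 50; inactive means mean and every replicate below 50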;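 further: strain carries kanamycin resistance gene driven by streptokinase promoter and grows in 40 µg/ml kanamycin; loss of luminescence reflects streptokinase promoter inhibition or plain growth inhibition; 0% = median of DMSO wells and 100% = positive control at its reference dose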
Rad51 HR inh: human RAD51 strand exchange inhibitors, primary screen, biochemical, fluorescence | DNA repair protein RAD51 homolog 1 (Homo sapiens), Q06609 | hRad51 DNA strand exchange, fluorescence dequenching | inhibition, % at 10 µM | 200,000 compounds, 0.085% hits | AID 1385, 2008;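 active means inhibition above 40% at the single screening dose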;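 further: 0% = DMSO control wells and 100% = blanks with heterologous ssDNA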
Target sequence (Q06609 whole entry, looked up): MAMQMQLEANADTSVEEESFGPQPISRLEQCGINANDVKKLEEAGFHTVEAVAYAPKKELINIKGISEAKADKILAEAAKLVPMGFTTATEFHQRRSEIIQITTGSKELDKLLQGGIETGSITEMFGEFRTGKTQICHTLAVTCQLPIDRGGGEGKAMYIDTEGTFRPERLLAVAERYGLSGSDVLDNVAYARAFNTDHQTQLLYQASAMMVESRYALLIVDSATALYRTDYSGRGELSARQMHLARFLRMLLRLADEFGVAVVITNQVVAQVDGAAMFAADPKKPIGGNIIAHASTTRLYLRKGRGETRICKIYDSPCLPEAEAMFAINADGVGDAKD
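material = hRad51 filaments on single-stranded DNA | timing = filaments 15 min 37 °C, then compound 30 min | signal = FRET fluorescence dequenching, excitation 485 nm, emission 520 nm | benchmarks = control wells and blank wells on each plate | evaluation = percent inhibition relative to plate controls and blanks | compound = 10 µM final, single point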
Ins promoter up: insulin promoter activators in MIN6 cells, imaging, high-content screening, mouse beta cells | z-score at 5 µM | AID 1625, 2009 | MIN6 insulin promoter-GFP reporter; hits give high values | 190,000 compounds, 0.3% hits;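 active means z-score above 3 at 5 µM with at least 500 cells counted in the well; inconclusive means wells under 500 cells, flagged as cytotoxic or low count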
KCC2 sec1: KCC2 modulators in sodium-free buffer, confirmation, cell-based, HEK293 KCC2, thallium flux, secondary assay; FluoZin2 fluorescence; hits give high values; shares compounds with KCC2 mod; 3,700 compounds, 15% hits; normalised thallium flux (F/F0 slope) at 10 µM;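 active means thallium flux slope above the same plate's solvent-only control mean plus 3 SD; inconclusive means the two replicate wells disagree; inactive means no significant difference from solvent-only control wells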
KCC2 bumet counter: thallium flux persisting under bumetanide in KCC2 cells, confirmation, counter-screen for KCC2 modulator project, cell-based, HEK293 KCC2, FluoZin2, secondary assay 3. shares compounds with KCC2 mod. HEK293-KCC2 + bumetanide/ouabain; hits give high values. normalized thallium flux at 10 µM. 3,700 compounds, 49% hits. AID 1714, 2009;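 active means thallium entry rate above the same plate's blocked-transporter control wells by more than 3 SD; inconclusive means the two repeat wells disagree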;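 further: raw slope of fluorescence over initial fluorescence between 10 and 20 s after thallium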
KCC2 sec2: KCC2 modulators without ouabain present, confirmation, cell-based, HEK293 KCC2, thallium flux, FluoZin2, secondary assay 2 | thallium flux FluoZin2 fluorescence; actives lie on both sides; F/F0 rise rate, 10–20 s post-thallium | 3,700 compounds, 23% hits | shares compounds with KCC2 mod | normalized thallium flux at 10 µM;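 active means thallium flux slope more than 3 SD above or below the plate's solvent-only control mean, mostly below; inconclusive means the two repeat wells disagreed; inactive means no significant shift from solvent-only controls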;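 further: raw slope with 0.1% DMSO as baseline and bumetanide as block control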
HEK293 Tl flux: thallium flux modulation in parental HEK cells, confirmation, counter-screen for KCC2 modulator project, cell-based, counterscreen 1; thallium flux rate (normalised fluorescence) at 10 µM; AID 1716, 2009; 3,700 compounds, 46% hits; shares compounds with KCC2 mod; HEK293 parental cells, thallium flux FluoZin2, ouabain; baseline-ratio fluorescence slope, 10–20 s after thallium;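 active means thallium flux rate significantly above the same plate's solvent-only control wells, beyond their mean plus 3 SD; inconclusive means the two replicate wells gave conflicting results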
KCC2 retest ouab: KCC2 inhibitors and activators, ouabain retest, confirmation, HEK-KCC2 cells; shares compounds with KCC2 mod; HEK293-KCC2, thallium flux FluoZin2 fluorescence; bidirectional: low = inhibitor, high = activator; raw Tl+ flux slope (below DMSO = inhibition, above = activation) at 10 µM; 3,700 compounds, 48% hits; AID 1717, 2009;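 active means thallium flux slope beyond 3 SD from same-plate DMSO control mean in most replicates, usually higher, sometimes lower; inconclusive means repeat tests gave conflicting results; inactive means no significant difference from controls in most replicates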;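 further: slope of initial-normalized fluorescence between seconds 10 and 20 after thallium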
HEK counter2: native HEK Tl+ uptake effects, second counter-screen – HEK cells, counterscreen 2, counter-screen for KCC2 modulator project, confirmation | shares compounds with KCC2 mod | HEK293 parental, thallium flux FluoZin-2 fluorescence slope | thallium flux slope at 10 µM | 3,700 compounds, 33% hits;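 active means thallium flux slope above the same plate's solvent-control mean plus 3 SD in both duplicate wells; inconclusive means duplicate wells that disagreed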;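 further: run without ouabain in cells lacking the KCC2 cotransporter; slope of fluorescence scaled to its starting value between 10 and 20 s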
Active calls of the source: *; i = inactive; ? = inconclusive; / = not tested or not shown. Compounds with a hit are over-represented: about 4.2% of the library has one in this group of screens.

SMILES	Autophagy mod	KCC2 mod	WT yeast gro inh	SKKanGAS inh	Rad51 HR inh	Ins promoter up	KCC2 sec1	KCC2 bumet counter	KCC2 sec2	HEK293 Tl flux	KCC2 retest ouab	HEK counter2
COc1ccc2oc(=O)c(C(=O)C[n+]3cccc(C)c3)cc2c1	i	/	-6.6	0.0	-7.1	-0.11	/	/	/	/	/	/
Cc1cc(C=C2C(=O)c3ccccc3C2=O)c(C)n1-c1cccc(C(=O)O)c1	i	-5.37*	5.5	32.2	-1.3	-0.01	0.0144	?	0.0203*	0.00557*	0.0101*	0.00831
C=CCn1c(Sc2nncn2C)nc2c1c(=O)[nH]c(=O)n2C	i	/	13.9	2.2	-3.8	/	?	0.00676	0.0278	0.00668	0.0207	0.00983
CCOC(=O)C1CCN(S(=O)(=O)CCNC(=O)c2ccc(F)cc2)CC1	/	/	/	-2.7	/	/	/	/	/	/	/	/
CC(C)n1c2ccccc2c2cc([N+](=O)[O-])ccc21	i	0.246	6.5	-4.0	/	0.01	/	/	/	/	/	/
CCCOc1ccc(N2C(=O)C3ON(c4ccccc4)C(c4ccc(O)c(OC)c4)C3C2=O)cc1 (centres undefined)	i	-1.01	1.6	6.9	/	0.58	0.00554	0.00451	?	0.00785	0.0176	0.00957
CNC(=S)N/N=C(\C)c1ccc(Cl)c(Cl)c1	i	6.63*	27.9	-8.8	-1.9	0.33	0.00536	0.0324*	0.0376	0.0181*	0.0317*	0.0185*
CCCCCCCC(=O)NNC(=O)c1c(O)c2ccccc2n(CC)c1=O	i	10.7*	16.8	98.6*	-3.4	-0.3	0.00524	0.016*	0.0327	0.0174*	?	0.0185*
COc1cc(/C=C(\C#N)C(=O)NCc2ccccc2)ccc1OCc1ccc(C(=O)O)cc1	/	-4.14*	/	13.4	/	/	0.00869	0.00875*	0.034	0.00845	?	0.0112
COc1ccc(N2CCN(C(=O)CN(c3cccc(Br)c3)S(C)(=O)=O)CC2)cc1	i	0.000864	-1.6	-3.5	5.5	0.06	/	/	/	/	/	/
Cc1ccc(-c2cc(C(=O)Nc3sc4c(c3C(=O)NCc3ccco3)CCC4)[nH]n2)c(O)c1	i	-0.544	7.6	11.2	-1.1	/	/	/	/	/	/	/
CCSc1nc2c(c(=O)[nH]c(=O)n2C)n1C	i	0.198	-139.8	7.9	-5.1	/	/	/	/	/	/	/
Cn1c(CSc2nc3ccccc3s2)n[nH]c1=S	i	/	0.3	-4.6	-3.2	0.12	?	0.00588	?	0.00713	0.0115*	?
CC(=O)Nc1ccc(S(=O)(=O)NCc2nc(-c3cccc(C)c3)no2)cc1	/	/	/	21.2	/	/	/	/	/	/	/	/
C/C(=N\NC(=O)c1cccc([N+](=O)[O-])c1)c1cccs1	/	3.82*	/	-2.3	5.2	-0.44	0.0115	0.0234*	0.0342	0.0175*	?	?
C=CCC(=O)N1CCCC(CNC(=O)c2ccc(-c3ccccc3)cc2)C1 (centres undefined)	i	-5.52*	-15.1	-14.2	-0.3	-0.69	0.00807	0.00634	0.0306	0.0076	0.0144*	0.0111
CCCN(CC(=O)Nc1ccccc1OC)Cc1c(O)ccc2ccccc12	/	/	/	2.3	/	/	/	/	/	/	/	/
CCOC(=O)C1=C(CN2CCCCC2)NC(=O)NC1c1cc(C)ccc1C (centres undefined)	i	/	13.8	0.3	-13.1	/	0.00557	0.00425	0.0313	0.00728	0.0186	0.0103
Cc1ccc(OCC(=O)NNC(=S)NC(=O)C(C)(C)C)c(Br)c1	i	49.9*	83.8*	89.6*	-0.5	-0.89	0.0253*	0.098*	?	0.0683*	0.065*	0.0243*
c1cnc2ccc(C(c3nnnn3C3CCCCC3)N3CCCCC3)cc2c1 (centres undefined)	i	-0.794	7.9	9.6	12.2	-0.06	/	/	/	/	/	/
Cc1cc(C)c2nc(SC3CCOC3=O)cc(C)c2c1 (centres undefined)	i	11*	18.2	-5.7	-9.6	/	0.00829	?	0.0311	0.0115*	0.0472	?
O=C(OCC#Cc1c(COC(=O)c2ccccc2)nnn1Cc1ccccc1)c1ccccc1	/	1.78*	/	4.4	1.2	0.54	0.007	0.00403	0.0275	0.00728	0.0181	0.01
O=C(Cc1ccccc1)NNC(=S)NC(=O)c1cccs1	/	6.8*	/	79.4*	/	/	0.00491	0.0137*	0.0334	0.0155*	?	0.0181*
CN(C)c1ccc(C(=O)c2ccc(O)cc2O)cc1	i	-3.59*	10.4	-1.0	11.0	/	0.00761	0.00586	0.0336	0.00747	?	0.0107
Cc1ccc(S(=O)(=O)N2CCCCC2)cc1NC(=S)NC(=O)c1ccco1	/	21.7*	/	10.6	11.0	0.18	0.00765	0.0164*	0.0283	0.0132*	?	?
CC(C)N1C(=O)/C(=C/c2nc3ccccc3c(=O)n2-c2ccccc2)c2ccccc21	i	0.00609	-8.2	3.5	-0.2	0.09	/	/	/	/	/	/
Cc1noc(C(=O)NCc2cccnc2)c1Cl	i	0.479	8.9	-2.9	12.4	0.91	/	/	/	/	/	/
Cc1ccc(C(=O)O)cc1-c1ccc(/C=C2/NC(=O)N(c3ccccc3)C2=O)o1	i	-4.64*	6.3	30.1	-9.1	/	0.00675	0.00508	0.0221*	0.00741	0.0136*	0.00927

From PubChem BioAssay
